The source of these data is the RNAGym collection of RNA variant scans (doi:10.1126/science.aae0568).

B1: tRNA (parent)
chain: GUUCCGUUGGCGUAAUGGUAACGCGUCUCCCUCCUAAGGAGAAGACUGCGGGUUCGAGUCCCGUACGGAACG

Variants at the floor of the assay were thinned out.

Variants of B1 are the subject of this data set. Put plainly: yeast fitness relative to wild type (ratio to wild type); higher = fitter; tRNA-Arg(CCU), competitive growth, 37 C, YPD. The gist of the method:
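Changes in genotype frequencies gave Darwinian fitness relative to wild type. Frequencies were read by 100-nucleotide paired-end sequencing of gene amplicons before and after pooled Saccharomyces cerevisiae strains, carrying tRNA-Arg(CCU) gene variants at the native locus, were competed in YPD at 37°C for 24 hours in six replicates. A genotype was kept only with ≥ 100 starting reads, and estimates < 0.5 were set to 0.5.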
For GUUCCGUUGGCGUAAUGGUAACGUGUCUCCAUCCUAAGGAGAAGACUGCGGGUUGGUGUCCCGUACGGAACG [C24U C31A C55G A57U], the yeast fitness was 0.532.
The figure for GUUCCGUUGGCGUAAUGGUAACGUGUCUCCCUCCUAAGGAGAAGGCUGCGGGUUCGGGUCCCGUACGGAACG [C24U A45G A57G] is 0.787; for GUUCCGUUGGCGUAAUGGUAACGUGUCUUCCUCCUAAGGAGGAGACUGCGGGUUCGAGACUCGUACGGAACG [C24U C29U A42G U59A C61U] it is not above 0.5.
Next, GUUCCGUUGGCGUAAUGGUAACGUGUCUACCACCUAAGGAGAAGAGUGCGGGUUCGCGUCCCGUACGGAACG [C24U C29A U32A C46G A57C]: 0.5; GUUCCGUUGGCGUAAUGGUAACGUGUCUCUCUCCUAAGGAGAAGACUGCGGGUUCGACUCCCGUACGGAGCG [C24U C30U G58C A70G]: not above 0.5.
Next, GUUCCGUUGGCGUAAUGGUAACGUGUCUCCAUCCUAAGGAGAAGACUGUGGGUUCGCGUCCCGUACGGAACG [C24U C31A C49U A57C]: not above 0.5.
As for GUUCCGUUGGCGUAAUGGUAACGUGUCUCUCUCCUAAGGAGAAGACUGCGGGUUCGGGUCCCGUAUGGAACG [C24U C30U A57G C66U], the yeast fitness came out at 0.538.
As to GUUCCGUUGGCGUAAUGGUAACGUGUCUCCCUCCUAAGGAGAAGACUGCGGGUUCGAGUCCCGUACGGAUCG [C24U A70U], the yeast fitness is 0.881.
Next, GUUCCGUUGGCGUAAUGGUAACGUGUAUCUCUCCUAAGGAGAAGACUGCGGGUUCGAGUCCCUUACGGAACG [C24U C27A C30U G63U]: not above 0.5; GUUCCGUUGGCGUAAUGGUAACGUGUCUCACUCCUAAGGAGAAGACUGCGGGUUUGAGUCCCGUACGGAACG [C24U C30A C55U]: not above 0.5.
The figure for GUUCCGUUGGCGUAAUGGUAACGUGUCUCCCUCCUAAGGAGAAGGCUGCGGGUUCGAGUCCCGUGCGGAACG [C24U A45G A65G] is 0.757; for GUUCCGUUGGCGUAAUGGUAACGUGUCUCCCUCCUAAGGAGAAGACUGCGGGUUCGGGUCGCGUACGGAACG [C24U A57G C61G] it is not above 0.5; for GUUCCGUUGGCGUAAUGGUAACGUGUCUACCACCUAAGGAGAAGAGUGCGGGUUCGAGUCCCGUACGGAUCG [C24U C29A U32A C46G A70U] it is not above 0.5.
The figure for GUUCCGUUGGCGUAAUGGUAACGUGUCUCUCUCCUAAGGAGAAGACUGUGGGCUCGAGUCCCGUACGGAACG [C24U C30U C49U U53C] is not above 0.5; for GUUCCGUUGGCGUAAUGGUAACGUGUCUCUCUCCUAACGAGAAGACUGCGGGUUCGAGUCCCGUACGGAACG [C24U C30U G38C] it is 0.55.
For the variant GUUCCGUUGGCGUAAUGGUAACGUGUCUCCCUCCUAAGGAGAUGACGGCGGGUUCGAGUCCCGUACAGAACG [C24U A43U U47G G67A], the yeast fitness was found to be 0.53.
Next, GUUCCGUUGGCGUAAUGGUAACGUGUCUCUCUCUUAAGGAGAAGACUGCGGAUUCGAGUCCCGUACGGAACG [C24U C30U C34U G52A]: not above 0.5; GUUCCGUUGGCGUAAUGGUAACGUGUCUGCCUCCUAACGAGCAGACUGCGGGUUCGAGUCCCGUACGGAACG [C24U C29G G38C A42C]: not above 0.5; GUUCCGUUGGCGUAAUGGUAACGUGUCUCUCUCCUAAGGAGAAGACUGCGGGUUCGAGUCCCAUACGGAACG [C24U C30U G63A]: 0.502.
Next, GUUCCGUUGGCGUAAUGGUAACGUGUCUUACUCCUAAGGAGAAGACUGCGGGUUCGAGUCCCGUACGGAACG [C24U C29U C30A]: 0.706; GUUCCGUUGGCGUAAUGGUAACGUGUCUCCCUCCUAAGGAGAUGACGGCGGGCUCGAGUCCCGUACGGAACG [C24U A43U U47G U53C]: not above 0.5.
The figure for GUUCCGUUGGCGUAAUGGUAACGUGUCUUCCUCCUAAGGAGGAGACUGCGGGUUCGAGCCCCGUACGGAACG [C24U C29U A42G U59C] is not above 0.5; for GUUCCGUUGGCGUAAUGGUAACGUGUCUCCCUCCUAAGGAGAAGACUGCGGGUUCGCGUCCCGUACGGAACG [C24U A57C] it is 0.601; for GUUCCGUUGGCGUAAUGGUAACGUGUCUCCCUCCUAAGGAGAAGACUGCGGGUUCGUGUCCCGUACGGAACG [C24U A57U] it is 0.641.
As for GUUCCGUUGGCGUAAUGGUAACGUGUCUCCCUCCUAAGGAGAAGGCUGCGGGUUCGAGUCCCGUACGCAACG [C24U A45G G68C], the yeast fitness was found to be 0.641.
Next, GUUCCGUUGGCGUAAUGGUAACGUGUCUCCCUCCUAAGGAGAAGUCUGCGGGUUUGAGUCCCGUACUGAACG [C24U A45U C55U G67U]: not above 0.5; GUUCCGUUGGCGUAAUGGUAACGUGUCUCGCUCCUAAGGAGAAGACUGCGGGUUCGAGUCUCGUUUGGAACG [C24U C30G C61U A65U C66U]: not above 0.5; GUUCCGUUGGCGUAAUGGUAACGUGUCUCGCUCCUAAGGAGAAGACUGCGGGUUCGAGUCCCGUACGGAACG [C24U C30G]: 0.836.
Consider GUUCCGUUGGCGUAAUGGUAACGUGUCUCACUCCUAAGGAGAAGACUGCGGGUUCGAGUCCCGUACGGAACG [C24U C30A], for which the yeast fitness was 0.898.
In the case of GUUCCGUUGGCGUAAUGGUAACGUGUCUUCCUCCUAAGGAGAAGACUGUGUGUUCGAGUCCCGUACGGAACG [C24U C29U C49U G51U], the yeast fitness is not above 0.5.
The figure for GUUCCGUUGGCGUAAUGGUAACGUGUUUCCCUCCUAAGGGGAAAACUGCCGGUUCGAGUCCCGUACGGAACG [C24U C27U A40G G44A G50C] is not above 0.5; for GUUCCGUUGGCGUAAUGGUAACGUGUUUCCCUCCUAAGGAGACGACUGCGGGUUCGAGUCCCGUACGGAACG [C24U C27U A43C] it is 1.04; for GUUCCGUUGGCGUAAUGGUAACGUGUCUCCAUCCUAAGGAGAAGACUGCGGGUGCGAGUCCCGUACGGAACG [C24U C31A U54G] it is 0.75.
Next, GUUCCGUUGGCGUAAUGGUAACGUGUCUCUGUCCUAAGGAGAAGACUGCGGGUUCGGGUCCCGUACGGAACG [C24U C30U C31G A57G]: 0.576; GUUCCGUUGGCGUAAUGGUAACGUGUCUCCCUCCUAAGGAGAUGACUGCGGGUUCGAGUCCCGUAUGGAACG [C24U A43U C66U]: 0.801.
Next, GUUCCGUUGGCGUAAUGGUAACGUGUCUCCCUCCUAAGGAGAAGACUGCGGGUUCGAGUCCCGUACGGCCCG [C24U A69C A70C]: 0.536.
As for GUUCCGUUGGCGUAAUGGUAACGUGUCUCCAUCCUAAGGAGACGACUGCGGGUUCGACUCCCGGACGGAACG [C24U C31A A43C G58C U64G], the yeast fitness is not above 0.5.
